For assay [1], the system named is Canis familiaris. As to the kind of experiment: Increased heart rate in anesthetized dogs after intravenous administration. Type of assay: functional, Canis lupus familiaris.
For assay [2], the system named is Canis familiaris. Put plainly: Decreased mean arterial blood pressure in anesthetized dogs after intravenous administration. Type of assay: functional, Canis lupus familiaris.
The target of assay [3] is Phosphodiesterase; PDE3 & PDE4. Put plainly: (§1) Inhibition of Sarcoplasmic Reticulum cAMP Phosphodiesterase from canine myocardium. Type of assay: tissue-based, Canis lupus familiaris. In short, it runs like this: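 PDE came from free sarcoplasmic reticulum vesicles (fraction E) of canine ventricles, stored at -80 °C. Two-step assay with 1 μM cAMP substrate, run 60 min at room temperature (22 ± 2 °C). Enzyme was added to hydrolyze less than 20% of the substrate.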

Assay [4] relates to Canis familiaris. As to the kind of experiment: Myocardial contractility in anesthetized dogs on intravenous administration. As to conditions: Canis lupus familiaris, Myocardium. Type of assay: functional. In short, it runs like this:
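Open-chest, pentobarbital-anesthetized dogs. Right ventricular contractility was measured with a Walton-Brodie strain-gauge arch sutured to the ventricle, baseline 50 g tension. Increasing iv doses via the femoral vein at 5-min intervals; peak responses recorded; vehicle controls given. ED50 by linear regression, mean ± SEM (n > 2) or mean ± range (n = 2).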

The target in assay [5] is Phosphodiesterase; PDE3 & PDE4. Described as §1. Type of assay: tissue-based, Canis lupus familiaris. The procedure, abridged:
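PDE came from free sarcoplasmic reticulum vesicles (fraction E) of canine ventricles, stored at -80 °C. Two-step assay with 1 μM cAMP substrate, run 60 min at room temperature (22 ± 2 °C). Enzyme was added to hydrolyze less than 20% of the substrate. Inhibitors were dissolved in DMSO, with 2.5% v/v carryover. IC50 and 95% confidence limits were obtained by regression of the logit transformation.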
The source holds these as a separate data set.

With `O=C1CCC(c2ccc3c(c2)C2(CCCC2)C(=O)N3)=NN1`, in assay [1], the “Increase in HR” value is recorded as 14%. In addition, the “Decrease in MAP” value in assay [2] is 17%. Besides, the IC50 (as a rule, the midpoint of a concentration-inhibition curve) in assay [3] came to 930 nM. Also, the 50% effect level in assay [4] (ED50) was put at a dose of 0.133 mg/kg.

In the case of `O=C1CCC(c2ccc3c(c2)C2(CCC2)C(=O)N3)=NN1`, the “Increase in HR” value in assay [1] came out at 13%. Moreover, the “Decrease in MAP” value in assay [2] was determined as 17%. This compound also had an IC50 in assay [3] of 290 nM. For the same compound, the ED50 (in general, the dose that gives a 50% effect, or the effect in half of the subjects) in assay [4] came out at 0.0348 mg/kg.

As to `CC1CC(=O)NN=C1c1ccc2c(c1)C1(CC1)C(=O)N2` (stereo not given), the “Increase in HR” value in assay [1] turned out to be 17%. For the same compound, the “Decrease in MAP” value in assay [2] amounted to 35%. In assay [3], this compound had an IC50 of 13 nM. For the same compound, the 50% effect level in assay [4] (ED50) was put at a dose of 0.0015 mg/kg.

`CC1CC(O)=NN=C1c1ccc(-n2ccnc2)cc1` (stereo not given) [CI-930] showed an ED50 in assay [4] of 0.013 mg/kg.

The compound `O=C1CCC(c2ccc(-n3ccnc3)cc2)=NN1` [IMAZODAN] had an ED50 in assay [4] of 0.045 mg/kg.

As for `CC1(C)C(=O)Nc2ccc(C3=NNC(=O)CC3)cc21` [INDOLIDAN], the “Increase in HR” value in assay [1] was 11.8%. In assay [2], the “Decrease in MAP” value turned out to be 15.2%. For the same compound, the IC50 in assay [3] stood at 130 nM. The Ki (usually the equilibrium dissociation constant of an inhibitor or competing ligand from its target) in assay [5] was 80 nM. In addition, the ED50 in assay [4] was found to be 0.0068 mg/kg.

In assay [4], `Cc1[nH]c(=O)c(C#N)cc1-c1ccncc1` [MILRINONE] displayed an ED50 of 0.037 mg/kg.
